# Experimental data published in ChEMBL document CHEMBL4261627, “Design, synthesis and anti-melanogenic effect of cinnamamide derivatives” (Bioorg Med Chem, 2018).
# Experiments:
# [1] = Antioxidant activity assessed as DPPH-radical scavenging activity at 1 mM incubated for 30 mins under dark condition; assay type: functional
# Summary of the method: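 DPPH (0.2 mM in methanol, 180 µL) was mixed with 20 µL of compound from a 10 mM DMSO stock, giving 1 mM final. The mix was kept in the dark for 30 min and read at 517 nm, with L-ascorbic acid as reference. % scavenging = (Ac−As)/Ac × 100 against untreated control. Triplicate, mean ± SD.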
# [2] = target: T1, Tyrosinase (Mus musculus) (UniProt P11344); experiment: Inhibition of tyrosinase in alpha-MSH stimulated mouse B16F10 cells using L-dopa as substrate pretreated for 24 hrs followed by substrate addition and measured after 30 mins
# T1 sequence (whole entry): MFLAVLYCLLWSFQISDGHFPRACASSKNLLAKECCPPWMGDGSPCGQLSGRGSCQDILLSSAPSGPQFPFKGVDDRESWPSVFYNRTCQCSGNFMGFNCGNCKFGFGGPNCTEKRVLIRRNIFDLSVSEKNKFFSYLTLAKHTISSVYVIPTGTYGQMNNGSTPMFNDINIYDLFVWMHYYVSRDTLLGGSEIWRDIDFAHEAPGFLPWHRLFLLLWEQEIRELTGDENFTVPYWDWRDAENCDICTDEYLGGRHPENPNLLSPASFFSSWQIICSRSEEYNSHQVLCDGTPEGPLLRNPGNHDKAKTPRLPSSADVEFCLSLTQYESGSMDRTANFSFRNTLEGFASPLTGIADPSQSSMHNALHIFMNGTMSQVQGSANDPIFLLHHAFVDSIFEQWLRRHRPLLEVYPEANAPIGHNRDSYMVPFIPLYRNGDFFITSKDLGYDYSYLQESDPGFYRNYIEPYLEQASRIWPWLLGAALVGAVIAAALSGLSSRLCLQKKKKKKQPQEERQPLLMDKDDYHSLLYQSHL
# Summary of the method: (§1)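 Cells were lysed in pH 6.8 phosphate buffer with 0.1 mM PMSF and 1% Triton X-100, frozen at −80 °C, and spun. Supernatant (80 µL) was incubated with 20 µL of 10 mM L-dopa at 37 °C for 30 min and read at 500 nm. Triplicate.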
# [3] = system: B16-F10; experiment: Antimelanogenic activity in mouse B16F10 cells assessed as inhibition of alpha-MSH-stimulated melanin synthesis at 25 uM measured after 24 hrs; assay type: functional; settings: B16-F10, 24 h
# Summary of the method: (§2)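 B16F10 cells were seeded at 5x10^4 cells/well and grown 24 h at 37 °C in 5% CO2. […] After PBS washes, melanin was dissolved in 1 N NaOH and read as absorbance at 405 nm. Triplicate, mean ± SEM.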
# [4] = system: B16-F10; experiment: Cytotoxicity against mouse B16F10 cells up to 25 uM after 24 hrs by WST8 assay; assay type: cell-based; settings: b16-f10, 24 h
# Summary of the method: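 B16F10 cells (from DMEM/10% FBS culture) were seeded at 1x10^4 cells/well and held 24 h at 37 °C, 5% CO2. Compound (0, 5, 10, 25 µM) was added for a further 24 h. WST-8 reagent was then applied for 30 min to 2 h at 37 °C and OD read at 450 nm. Viability expressed as % of control; triplicate.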
# [5] = target: T1, Tyrosinase (Mus musculus); experiment: Inhibition of tyrosinase in alpha-MSH stimulated mouse B16F10 cells at 10 uM using L-dopa as substrate pretreated for 24 hrs followed by substrate addition and measured after 30 mins; summary of the method: as §1
# [6] = system: B16-F10; experiment: Antimelanogenic activity in mouse B16F10 cells assessed as inhibition of alpha-MSH-stimulated melanin synthesis at 10 uM measured after 24 hrs; assay type: functional, cell-based; summary of the method: as §2
# [7] = target: T1, Tyrosinase (Mus musculus); settings: 400 uM
SMILES,inhibition [1] [%],inhibition at 25 µM [3] [%],other results
COc1ccc(/C=C/C(=O)N2CCCCC2)cc1O,37.6,,
O=C(/C=C/c1ccc(O)cc1)N1CCCCC1,0.91,,
O=C(/C=C/c1ccc(O)cc1O)N1CCCC1,22.3,78.3,inhibition [2]: Dose-dependent effect; Activity [4]: Non-Toxic; inhibition [5]: 38.3%; inhibition [6]: Dose-dependent effect
COc1cc(/C=C/C(=O)N2CCCC2)ccc1O,82.1,,
COc1cc(/C=C/C(=O)N2CCCCC2)ccc1O,80.7,72.7,inhibition [2]: Dose-dependent effect; Activity [4]: Non-Toxic; inhibition [5]: 44%; inhibition [6]: Dose-dependent effect
COc1ccc(/C=C/C(=O)N2CCCC2)cc1O,34.2,,
O=C(/C=C/c1ccc(O)cc1)N1CCCC1,3.51,,
O=C(/C=C/c1ccc(O)cc1O)N1CCCCC1,30.7,61.8,Activity [4]: Non-Toxic; inhibition [5]: 23.3%; inhibition [6]: Dose-dependent effect
O=C(/C=C/c1ccc(O)c(O)c1)N1CCCCC1,82.8,,
OC[C@H]1O[C@@H](Oc2ccc(O)cc2)[C@H](O)[C@@H](O)[C@@H]1O,,,inhibition [7]: 51.7%
O=c1cc(CO)occ1O [KOJIC ACID],,37.6,
O=C(/C=C/c1ccc(O)c(O)c1)N1CCCC1,83.2,,
O=C1O[C@H]([C@@H](O)CO)C(O)=C1O,84.6,,
